# Experimental data: ChEMBL document CHEMBL1141159, “Design, synthesis, and antiviral activity of 2'-deoxy-2'-fluoro-2'-C-methylcytidine, a potent inhibitor of hepatitis C virus replication” (2005)
# Assays:
# Type in all cases: functional
# Huh-7 [1] = test: Effective concentration required to reduce HCV replication RNA levels in Huh7 cells by 90% determined by HCV replicon assay; settings: Homo sapiens
# How it was run: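 Subgenomic HCV replicon cells were treated with compound, and HCV RNA was quantified by real-time quantitative RT-PCR to derive the concentration giving 90% reduction.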
# [2] = Effective concentration required to reduce cytopathic effects caused by bovine viral diarrhea virus (BVDV) in MDBK cells by 90%; settings: Bos taurus
# Huh-7 [3] = test: Cytotoxic concentration against HCV replication RNA levels in Huh7 cells determined by HCV replicon assay; settings: Homo sapiens
# How it was run: (§1)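 Cytotoxicity (CC50) read by MTS colorimetric cell-proliferation assay after 4 days of compound exposure.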
# [4] = Cytotoxic concentration against bovine viral diarrhea virus (BVDV) in MDBK cells; settings: Bos taurus; how it was run: as §1
SMILES,EC90 (Huh-7 [1]),EC90 [2],CC50 (Huh-7 [3]),CC50 [4]
C[C@@]1(F)[C@H](O)[C@@H](CO)O[C@H]1n1ccc(N)nc1=O,5.4 µM,> 100 µM,> 100 µM,> 100 µM
C[C@@]1(O)[C@H](O)[C@@H](CO)O[C@H]1n1ccc(N)nc1=O,19 µM,2.3 µM,> 100 µM,> 100 µM
Nc1ccn([C@@H]2O[C@H](CO)[C@@H](O)[C@@H]2F)c(=O)n1,6.5 µM,> 100 µM,> 100 µM,> 100 µM
C[C@@]1(F)[C@H](O)[C@@H](CO)O[C@H]1n1ccc(=O)[nH]c1=O,> 100 µM,> 100 µM,> 100 µM,> 100 µM
